Laboratory results published in ChEMBL document CHEMBL3525968, “Use of transporter knockdown Caco-2 cells to investigate the in vitro efflux of statin drugs” (Drug Metab Dispos, 2011).

How the values were obtained:
[1] = Apparent permeability of the compound in vector transfected human Caco2 cells at 10 uM up to 120 mins by reverse-phase liquid chromatography with triple-quadrupole tandem mass spectrometry analysis; assay type: ADME, cell-based; details: caco-2, 2 h
[2] = system: P-gp; experiment: Apparent permeability from basolateral to apical side of P-gp knockdown human Caco2 cells at 10 uM up to 120 mins by reverse-phase liquid chromatography with triple-quadrupole tandem mass spectrometry analysis; assay type: ADME, cell-based, Caco-2
How it was run: (§1)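 Knockdown verified by real-time PCR. Cells grown 3 weeks on collagen-coated polycarbonate Transwells. Bidirectional transport of 10 µM compound in HBSSg pH 7.4, with atenolol and propranolol co-dosed. Receiver sampled at 30–120 min, analysed by LC-MS/MS. Mean ± S.D., n = 3.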

[3] = Apparent permeability from basolateral to apical side of vector transfected human Caco2 cells at 10 uM up to 120 mins by reverse-phase liquid chromatography with triple-quadrupole tandem mass spectrometry analysis; assay type: ADME, cell-based; details: Caco-2; how it was run: as §1
[4] = system: BCRP; experiment: Apparent permeability from basolateral to apical side of BCRP knockdown human Caco2 cells at 10 uM up to 120 mins by reverse-phase liquid chromatography with triple-quadrupole tandem mass spectrometry analysis; assay type: ADME, cell-based, Caco-2; how it was run: as §1
[5] = Apparent permeability of the compound in BCRP knockdown human Caco2 cells at 10 uM up to 120 mins by reverse-phase liquid chromatography with triple-quadrupole tandem mass spectrometry analysis; assay type: ADME, cell-based; details: caco-2, 2 h
[6] = system: MRP2; experiment: Apparent permeability from basolateral to apical side of MRP2 knockdown human Caco2 cells at 10 uM up to 120 mins by reverse-phase liquid chromatography with triple-quadrupole tandem mass spectrometry analysis; assay type: ADME, cell-based, Caco-2; how it was run: as §1
[7] = Apparent permeability of the compound in P-gp knockdown human Caco2 cells at 10 uM up to 120 mins by reverse-phase liquid chromatography with triple-quadrupole tandem mass spectrometry analysis; assay type: ADME, cell-based; details: caco-2, 2 h
[8] = Apparent permeability of the compound in MRP2 knockdown human Caco2 cells at 10 uM up to 120 mins by reverse-phase liquid chromatography with triple-quadrupole tandem mass spectrometry analysis; assay type: ADME, cell-based; details: caco-2, 2 h
[9] = system: MRP2; experiment: Efflux ratio of permeability from […] side in MRP2 knockdown human Caco2 cells at 10 uM up to 120 mins by reverse-phase liquid chromatography with triple-quadrupole tandem mass spectrometry analysis; assay type: ADME, cell-based, Caco-2
How it was run: (§2)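 Caco-2 cells stably carrying lentiviral shRNA against MRP2 or non-targeting shRNA (vector control), kept under 10 µg/mL puromycin, knockdown confirmed by real-time PCR. Cells seeded at 60,000 cells/cm2 on collagen-coated polycarbonate Transwell membranes and grown 3 weeks. HBSS with 10 mM HEPES, 15 mM glucose, pH 7.4. Substrate at 10 µM, dosed apical or basolateral. Receiver sampled at 30, 60, 90, 120 min. Quantified by LC-MS/MS. Papp = VR/(A×C0)×dC/dt.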

[10] = system: BCRP; experiment: Apparent permeability from apical to basolateral side of BCRP knockdown human Caco2 cells at 10 uM up to 120 mins by reverse-phase liquid chromatography with triple-quadrupole tandem mass spectrometry analysis; assay type: ADME, cell-based, Caco-2
How it was run: as §1, with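 “Caco-2 (CRL-2102) stably transduced with lentiviral shRNA against P-gp, BCRP or MRP2, or non-targeting shRNA vector control, kept under 10 µg/mL puromycin. Knockdown” for “Knockdown”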

[11] = Efflux ratio of permeability from […] side in BCRP knockdown human Caco2 cells at 10 uM up to 120 mins by reverse-phase liquid chromatography with triple-quadrupole tandem mass spectrometry analysis; assay type: ADME, cell-based; details: caco-2, 2 h
How it was run: as §1, with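 “Caco-2 (CRL-2102) stably transduced with lentiviral shRNA against P-gp, BCRP or MRP2, or non-targeting shRNA vector control, kept under 10 µg/mL puromycin. Knockdown” for “Knockdown”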

[12] = Efflux ratio of permeability from […] side in MRP2 knockdown human Caco2 cells at 10 uM up to 120 mins by reverse-phase liquid chromatography with triple-quadrupole tandem mass spectrometry analysis relative to vector transfected cells; assay type: ADME, cell-based; details: caco-2, 2 h; how it was run: as §2
[13] = Efflux ratio of permeability from […] side in P-gp knockdown human Caco2 cells at 10 uM up to 120 mins by reverse-phase liquid chromatography with triple-quadrupole tandem mass spectrometry analysis; assay type: ADME, cell-based; details: caco-2, 2 h
How it was run: as §1, with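 “Caco-2 (CRL-2102) stably transduced with lentiviral shRNA against P-gp, BCRP or MRP2, or non-targeting shRNA vector control, kept under 10 µg/mL puromycin. Knockdown” for “Knockdown”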

[14] = Efflux ratio of permeability from […] side in BCRP knockdown human Caco2 cells at 10 uM up to 120 mins by reverse-phase liquid chromatography with triple-quadrupole tandem mass spectrometry analysis relative to vector transfected cells; assay type: ADME, cell-based; details: caco-2, 2 h
How it was run: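 Efflux ratio (B-A over A-B Papp) measured in shRNA knockdown Caco-2 monolayers and in non-targeting vector-control monolayers, both under puromycin selection. 10 µM compound in HBSSg pH 7.4. Receiver sampled 30–120 min, LC-MS/MS. Each knockdown ratio is expressed as a percentage of the vector-control ratio.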

[15] = Apparent permeability from apical to basolateral side of vector transfected human Caco2 cells at 10 uM up to 120 mins by reverse-phase liquid chromatography with triple-quadrupole tandem mass spectrometry analysis; assay type: ADME, cell-based; details: Caco-2; how it was run: as §2
[16] = system: P-gp; experiment: Apparent permeability from apical to basolateral side of P-gp knockdown human Caco2 cells at 10 uM up to 120 mins by reverse-phase liquid chromatography with triple-quadrupole tandem mass spectrometry analysis; assay type: ADME, cell-based, Caco-2
How it was run: as §1, with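 “Caco-2 (CRL-2102) stably transduced with lentiviral shRNA against P-gp, BCRP or MRP2, or non-targeting shRNA vector control, kept under 10 µg/mL puromycin. Knockdown” for “Knockdown”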

[17] = system: MRP2; experiment: Apparent permeability from apical to basolateral side of MRP2 knockdown human Caco2 cells at 10 uM up to 120 mins by reverse-phase liquid chromatography with triple-quadrupole tandem mass spectrometry analysis; assay type: ADME, cell-based, Caco-2; how it was run: as §2
[18] = Apparent permeability from basolateral to apical side of human Caco2 cells up to 120 mins by Michaelis-Menten equation analysis; assay type: ADME, cell-based, Caco-2

SMILES | Papp [1] | Papp B→A at 2 h, 10 µM [2] [×10⁻⁶ cm/s] | Papp B→A at 2 h, 10 µM [3] [×10⁻⁶ cm/s] | Papp B→A at 2 h, 10 µM [4] [×10⁻⁶ cm/s] | Papp [5] | Papp B→A at 2 h, 10 µM [6] [×10⁻⁶ cm/s] | Papp [7] | Papp [8] | efflux ratio at 2 h, 10 µM [9] | Papp A→B at 2 h, 10 µM [10] [×10⁻⁶ cm/s] | Ratio [11] | Ratio [12] [%] | Ratio [13] | Ratio [14] [%] | Papp A→B at 2 h, 10 µM [15] [×10⁻⁶ cm/s] | Papp A→B at 2 h, 10 µM [16] [×10⁻⁶ cm/s] | Papp A→B at 2 h, 10 µM [17] [×10⁻⁶ cm/s] | Km at 2 h ([18]; Caco-2) [µM] | Vmax ([18]; caco-2, 2 h) [pmol/min/cm2]
CC(C)n1c(/C=C/C(O)CC(O)CC(=O)[O-])c(-c2ccc(F)cc2)c2ccccc21.[Na+] (racemic) [FLUVASTATIN SODIUM] | permeable | 25.3 | 96.1 | 57.3 | impermeable | 48.2 | impermeable | impermeable | – | – | – | – | – | – | – | – | – | – | –
C[C@H]1O[C@@H](O[C@H]2[C@@H](O)C[C@H](O[C@H]3[C@@H](O)C[C@H](O[C@H]4CC[C@@]5(C)[C@H](CC[C@@H]6[C@@H]5C[C@@H](O)[C@]5(C)[C@@H](C7=CC(=O)OC7)CC[C@]65O)C4)O[C@@H]3C)O[C@@H]2C)C[C@H](O)[C@@H]1O [DIGOXIN] | – | 11.8 | 20.1 | 9.46 | – | 19 | – | – | 21.4 | 0.54 | 17.7 | 121 | 7.4 | 100 | 1.14 | 1.59 | – | – | –
C[C@]12CC[C@@H]3c4ccc(OS(=O)(=O)O)cc4CC[C@H]3[C@@H]1CCC2=O [ESTRONE SULFURIC ACID] | – | 22.9 | 27.2 | 10.5 | – | 33.5 | – | – | 62.2 | 1.03 | 10.2 | 128 | 43.6 | 21 | 0.57 | 0.52 | 0.54 | – | –
CC[C@H](C)C(=O)O[C@H]1C[C@@H](C)C=C2C=C[C@H](C)[C@H](CC[C@@H]3C[C@@H](O)CC(=O)O3)[C@H]21 [LOVASTATIN] | impermeable | – | – | – | impermeable | – | impermeable | impermeable | – | – | – | – | – | – | – | – | – | – | –
CC(C)c1nc(N(C)S(C)(=O)=O)nc(-c2ccc(F)cc2)c1/C=C/[C@@H](O)C[C@@H](O)CC(=O)[O-].CC(C)c1nc(N(C)S(C)(=O)=O)nc(-c2ccc(F)cc2)c1/C=C/[C@@H](O)C[C@@H](O)CC(=O)[O-].[Ca+2] [ROSUVASTATIN CALCIUM] | permeable | 4.6 | 14.1 | 5.8 | impermeable | 6.6 | impermeable | impermeable | – | – | – | – | – | – | – | – | – | 98 | 137
O=C1OC(c2ccc(O)c(S(=O)(=O)[O-])c2)(c2ccc(O)c(S(=O)(=O)[O-])c2)c2c(Br)c(Br)c(Br)c(Br)c21.[Na+].[Na+] [SULFOBROMOPHTHALEIN SODIUM] | – | – | 1.45 | – | – | 0.9 | – | – | 2.6 | – | – | 5 | – | – | 0.03 | – | 0.34 | – | –
